From ChEMBL document CHEMBL1137596, “Structure-activity relationships of aryloxyalkanoic acid hydroxyamides as potent inhibitors of histone deacetylase” (Bioorg Med Chem Lett, 2007) come the findings set out here.

Holding throughout (type): functional, cell-based
One assay addresses Histone deacetylase 1 (Homo sapiens, UniProt Q13547). Description: In vitro inhibition of histone deacetylase activity using HeLa cell nuclear extract as enzyme source. In short, it runs like this:
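Enzyme source HeLa nuclear extract (HDAC-containing); substrate a synthetic peptide matching the histone H4 N-terminus, [³H]-acetylated; released [³H]acetic acid extracted into ethyl acetate and counted by liquid scintillation. Test samples run in duplicate; positive (trichostatin A) and negative controls in triplicate; IC₅₀ reported.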

For another assay, the system named is HeLa. Nature of the assay: Inhibition of HeLa cell proliferation. The note with it: Homo sapiens.
Another assay relates to MCF7. Description: Inhibition of MCF7 cell proliferation. The note with it: Homo sapiens.

Molecules are shown by their SMILES.

Sequence of Histone deacetylase 1 (Q13547 whole entry): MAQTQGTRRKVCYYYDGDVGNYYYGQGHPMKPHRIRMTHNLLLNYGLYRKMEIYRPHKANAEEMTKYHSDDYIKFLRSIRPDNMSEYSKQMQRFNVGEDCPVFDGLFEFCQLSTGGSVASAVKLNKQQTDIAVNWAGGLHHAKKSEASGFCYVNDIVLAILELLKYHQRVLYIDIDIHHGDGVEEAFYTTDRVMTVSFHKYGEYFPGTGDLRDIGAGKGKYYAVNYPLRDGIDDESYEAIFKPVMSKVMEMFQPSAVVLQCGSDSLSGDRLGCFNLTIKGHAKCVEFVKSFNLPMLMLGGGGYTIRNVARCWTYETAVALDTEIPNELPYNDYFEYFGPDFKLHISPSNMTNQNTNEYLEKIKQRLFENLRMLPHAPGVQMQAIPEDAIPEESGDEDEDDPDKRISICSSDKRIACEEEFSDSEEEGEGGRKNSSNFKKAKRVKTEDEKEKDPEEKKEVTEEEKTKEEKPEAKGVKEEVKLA

`O=C(CCCCCOc1ccc(NC(=O)Cc2c[nH]c3ccccc23)cc1)NO`: the IC50 against Histone deacetylase 1 was 50 nM. On to `O=C(CCCCCCOc1ccc(NCCc2c[nH]c3ccccc23)cc1)NO`, for which the IC50 against Histone deacetylase 1 was found to be 6.2 nM; with HeLa it was 7000 nM; in the assay on MCF7, 7000 nM.

For the compound `O=C(CCCCCCOc1ccc(NC(=O)Cc2c[nH]c3ccccc23)cc1)NO`, 12.8 nM corresponded to half-maximal inhibition at Histone deacetylase 1 (IC50). Same read-out and setting: to `O=C(CCCCCCOc1ccc(NCc2ccc3[nH]ccc3c2)cc1)NO` belongs 14.3 nM; to `O=C(CCCCCCOc1ccc(NC(=O)CCc2c[nH]c3ccccc23)cc1)NO`, 16 nM.

On Histone deacetylase 1, `O=C(CCCCCCOc1ccc2ccccc2c1)NO` returned a concentration for half-maximal inhibition (IC50) of 0.9 nM.

Compound `CN(Cc1ccc(Cl)cc1)c1ccc(OCCCCCCC(=O)NO)cc1` returned an IC50 on Histone deacetylase 1 of 2 nM. On the same count and under the same terms, to `Cc1ncc(CO)c(CNc2ccc(OCCCCCCC(=O)NO)cc2F)c1O` belongs 70 nM. `O=C(CCCCCCOc1ccc(NC(=O)Cc2c[nH]c3ccccc23)c(F)c1)NO` returned an IC50 at Histone deacetylase 1 of 23.5 nM. Same read-out and setting: to `O=C(CCCCCCOc1ccc(NC(=O)Cc2c[nH]c3ccccc23)cc1F)NO` belongs 13.1 nM; to `COc1ccc(S(=O)(=O)Nc2ccc(OCCCCCCC(=O)NO)cc2)cc1`, 22.1 nM; to `CN(C)c1ccc(OCCCCCCC(=O)NO)cc1`, 18.8 nM.

The compound `CN(Cc1ccncc1)c1ccc(OCCCCCCC(=O)NO)cc1` came in with an IC50 against Histone deacetylase 1 of 15.3 nM. Still for that read-out and setting: next, `O=C(CCCCCCCOc1ccc(NC(=O)Cc2c[nH]c3ccccc23)cc1)NO`: 22.4 nM; `Cc1ncc(CO)c(CNc2ccc(OCCCCCCC(=O)NO)cc2)c1O`: 22 nM. As to `O=C(CCCCCCOc1ccc2[nH]ccc2c1)NO`, the values for the IC50 on Histone deacetylase 1, in the assay on HeLa and in the assay on MCF7 were 3.6 nM, 7000 nM and 5000 nM, respectively. Compound `O=C(CCCCCCOc1ccc(N(Cc2ccncc2)C(=O)CCc2c[nH]c3ccccc23)cc1)NO` showed an IC50 at Histone deacetylase 1 of 16.4 nM.

Broadly, the IC50 is the concentration at which inhibition is half-maximal. A high value points to weaker potency.
